For data set [1], the system named is SK-N-BE(2). Put plainly: Inhibition of lysosomal defects in NAGLU-silenced human SK-NBE cell clones assessed as reduction in accumulation of enlarged LAMP1-positive lysosomal structures within the cytoplasm at 20 uM incubated for 48 hrs by LAMP1 staining based indirect immunofluorescence assay. It counts as functional. The method, boiled down: (§1)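 Control and NAGLU-silenced SK-NBE clones grown on coverslips with 20 μM compound for 48 h. Fixed in 3.7% formaldehyde, permeabilized with saponin/BSA buffer, stained with anti-Lamp1 or anti-HS 10E4 for 1 h, then Alexa secondaries. Confocal imaging with 63× objective. Scored as percent cells with enlarged Lamp1 structures or membrane HS, plus mean fluorescence intensity, over 50 random cells from three experiments.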

The test system of data set [2] is Fibroblast. Put plainly: Effect on heparan sulfate changes in human fibroblast cells at 20 uM incubated for 48 hrs by indirect immunofluorescence staining analysis. Type of data set: functional, cell-based. The gist of the method:
(§2)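 HDFa, MPS IIIA, MPS IIIB and MPS I patient fibroblasts in DMEM, 10% FBS, grown 48 h on coverslips with 20 μM compound. Double immunostained for HS (10E4) and Lamp1 with DAPI, confocal imaging. Mean fluorescence intensity expressed relative to untreated cells (d-enantiomers: percent positive cells), 50 random cells from three experiments.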

The test system of data set [3] is HeLa. Put plainly: Inhibition of heparan sulfate accumulation on cell membrane in human HeLa cells at 20 uM incubated for 48 hrs by indirect immunofluorescence staining analysis. It counts as functional, cell-based. The method, boiled down: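 HeLa cells grown 48 h with compound, then immunostained with anti-HS antibody 10E4 to gauge membrane HS.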
A short description of data set [4]: Antiproliferative activity against human CuFi cells upto 100 uM. It counts as toxicity, cell-based.
The test system of data set [5] is HeLa. Put plainly: Cytotoxicity against human HeLa cells assessed as reduction in cell viability at 20 uM incubated for 48 hrs by trypan blue exclusion method. Type of data set: functional, cell-based. The method, boiled down:
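HeLa cells seeded at 100,000 per well and grown overnight in complete RPMI. Exposed to 20 μM compound in the same medium for 48 h at 37 °C; untreated mock as control. Cells trypsinized, live cells counted by trypan blue exclusion on an automated counter. Means of three independent experiments, each in triplicate, with s.e.m.; Student's t-test, p < 0.05.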

In data set [6] the test system is Fibroblast. Put plainly: Inhibition of lysosomal defects in Sanfilippo-B patient derived human fibroblast cells assessed as dispersion of lysosomes all over the cytoplasm at 20 uM incubated for 48 hrs by LAMP1 staining based indirect immunofluorescence assay. Type of data set: functional, cell-based. The gist of the method: as §2
In data set [7] the test system is SK-N-BE(2). Put plainly: Effect on heparan sulfate changes in human SK-NBE cell membrane at 20 uM incubated for 48 hrs by indirect immunofluorescence staining analysis. Type of data set: functional, cell-based. The gist of the method:
as §1

The subject of data set [8] is SK-N-BE(2). Put plainly: Inhibition of heparan sulfate accumulation on cell membrane in NAGLU-silenced human SK-NBE cells clone at 20 uM incubated for 48 hrs by indirect immunofluorescence staining analysis. Type of data set: functional, cell-based. The method, boiled down: as §1
The subject of data set [9] is Fibroblast. Put plainly: Inhibition of lysosomal defects in Sanfilippo-B patient derived human fibroblast cells assessed as reduction in accumulation of enlarged LAMP1-positive lysosomal structures within the cytoplasm at 20 uM incubated for 48 hrs by LAMP1 staining based indirect immunofluorescence assay. It counts as functional, cell-based. The method, boiled down: as §2

Data set [10] relates to Fibroblast. Put plainly: Inhibition of lysosomal defects in Sanfilippo-B patient derived human fibroblast cells assessed as reduction in more concentrated lysosomal distribution in the perinuclear region of the cytoplasm at 20 uM incubated for 48 hrs by LAMP1 staining based indirect immunofluorescence assay. Type of data set: functional, cell-based. The gist of the method: as §2

Data set [11] relates to IB3-1. Put plainly: Antiproliferative activity against human IB3-1 cells upto 100 uM. It counts as toxicity, cell-based. The note with it: ib3-1, 100 µM.
The nature of data set [12]: Cytotoxicity against human CuFi cells assessed as induction of apoptosis upto 100 uM. Type of data set: toxicity, cell-based.
In data set [13] the test system is IB3-1. Put plainly: Cytotoxicity against human IB3-1 cells assessed as induction of apoptosis upto 100 uM. Type of data set: toxicity, cell-based. Conditions: ib3-1, 100 µM.
In data set [14] the test system is HaCaT. Put plainly: Antiproliferative activity against human HaCaT cells upto 100 uM. Type of data set: toxicity, cell-based.
In data set [15] the test system is HaCaT. Put plainly: Cytotoxicity against human HaCaT cells assessed as induction of apoptosis upto 100 uM. It counts as toxicity, cell-based.
In data set [16] the test system is SK-N-BE(2). Put plainly: Effect on lysosome size and distribution in human SK-NBE cell clone assessed as at 20 uM incubated for 48 hrs by LAMP1 staining based indirect immunofluorescence assay. Type of data set: functional. The method, boiled down:
as §1

Data set [17] concerns SK-N-BE(2). Put plainly: Inhibition of lysosomal defects in NAGLU-silenced human SK-NBE cell clones assessed as reduction in more concentrated lysosomal distribution in the perinuclear region of the cytoplasm at 20 uM incubated for 48 hrs by LAMP1 staining based indirect immunofluorescence assay. It counts as functional. The gist of the method:
as §1

Data set [18] relates to Fibroblast. Put plainly: Inhibition of lysosomal defects in MPS-1 patient derived human fibroblast cells assessed as reduction in accumulation of enlarged LAMP1-positive lysosomal structures within the cytoplasm at 20 uM incubated for 48 hrs by LAMP1 staining based indirect immunofluorescence assay. It counts as functional, cell-based. The method, boiled down:
as §2

In data set [19] the test system is Fibroblast. Put plainly: Inhibition of heparan sulfate accumulation on cell membrane in Sanfilippo-A patient derived human fibroblast cells at 20 uM incubated for 48 hrs by indirect immunofluorescence staining analysis. It counts as functional, cell-based. The method, boiled down:
as §2

Data set [20] concerns Fibroblast. Put plainly: Inhibition of heparan sulfate accumulation on cell membrane in Sanfilippo-B patient derived human fibroblast cells at 20 uM incubated for 48 hrs by indirect immunofluorescence staining analysis. It counts as functional, cell-based. The gist of the method: as §2
Data set [21] relates to Fibroblast. Put plainly: Inhibition of lysosomal defects in Sanfilippo-A patient derived human fibroblast cells assessed as reduction in accumulation of enlarged LAMP1-positive lysosomal structures within the cytoplasm at 20 uM incubated for 48 hrs by LAMP1 staining based indirect immunofluorescence assay. Type of data set: functional, cell-based. The gist of the method:
as §2

Data set [22] relates to Fibroblast. Put plainly: Inhibition of heparan sulfate accumulation on cell membrane in MPS-1 patient derived human fibroblast cells at 20 uM incubated for 48 hrs by indirect immunofluorescence staining analysis. It counts as functional, cell-based. The method, boiled down: as §2
In data set [23] the test system is SK-N-BE(2). Put plainly: Inhibition of lysosomal defects in NAGLU-silenced human SK-NBE cell clones assessed as dispersion of lysosomes all over the cytoplasm at 20 uM incubated for 48 hrs by LAMP1 staining based indirect immunofluorescence assay. Type of data set: functional. The method, boiled down:
as §1

The source made the active and inactive calls. The rule behind the calls is not given here.

Consider `CCCCCCCCCOCCCCCN1C[C@@H](O)[C@H](O)[C@@H](O)[C@@H]1CO.Cl`, for which the inhibition entry with SK-N-BE(2) [1], with HeLa [3], in the data set on Fibroblast [6], in the data set on SK-N-BE(2) [8], in the data set with Fibroblast [9] and in the data set with Fibroblast [10] was “inactive” each time. Further, the outcome with Fibroblast [2], in the data set with HeLa [5], in the data set on SK-N-BE(2) [7] and in the data set on SK-N-BE(2) [16] was inactive. Moreover, the Activity entry (in data set [4]; in the data set on IB3-1 [11]; in [12]; with IB3-1 [13]; with HaCaT [14]; in the data set on HaCaT [15]) was “Non-Toxic” throughout.
With `CCCCCCCCCN1C[C@@H](O)[C@H](O)[C@@H](O)[C@@H]1CO.Cl`, the inhibition result with SK-N-BE(2) [1], in the data set with HeLa [3], in the data set with Fibroblast [6], in the data set with SK-N-BE(2) [8], with Fibroblast [9] and in the data set with Fibroblast [10] was “inactive” in each case. Besides, the outcome in the data set on Fibroblast [2], with HeLa [5], in the data set with SK-N-BE(2) [7] and in the data set with SK-N-BE(2) [16] was inactive. Further, the Activity entry (in data set [4]; in the data set with IB3-1 [11]; in [12]; in the data set with IB3-1 [13]; with HaCaT [14]; in the data set on HaCaT [15]) was “Non-Toxic” in each case.
In the case of `CCCCN1C[C@H](O)[C@@H](O)[C@H](O)[C@H]1CO`, the inhibition result with SK-N-BE(2) [1], in the data set with SK-N-BE(2) [17], in the data set with Fibroblast [18], with Fibroblast [6], in the data set with Fibroblast [19] and with Fibroblast [9] was “inactive” each time. The inhibition result in the data set on Fibroblast [10], in the data set on Fibroblast [20], in the data set with Fibroblast [21], in the data set with Fibroblast [22] and with SK-N-BE(2) [23] was “inactive” throughout. The outcome in the data set with Fibroblast [2], in the data set with HeLa [5] and in the data set on SK-N-BE(2) [16] was inactive.
Regarding `CCCCCCOCCCCCN1C[C@@H](O)[C@H](O)[C@@H](O)[C@@H]1CO.Cl`, the inhibition result in the data set on SK-N-BE(2) [1], in the data set with HeLa [3], in the data set with Fibroblast [6], in the data set on SK-N-BE(2) [8], in the data set with Fibroblast [9] and in the data set with Fibroblast [10] was “inactive” in each case. Besides, the result in the data set on Fibroblast [2], in the data set with HeLa [5], in the data set on SK-N-BE(2) [7] and in the data set on SK-N-BE(2) [16] was inactive. Moreover, the Activity result (in data set [4]; in the data set on IB3-1 [11]; in data set [12]; in the data set on IB3-1 [13]; with HaCaT [14]; in the data set with HaCaT [15]) was “Non-Toxic” each time.
With `OC[C@H]1NC[C@H](O)[C@@H](O)[C@@H]1O`, the inhibition result in the data set with SK-N-BE(2) [1], in the data set with SK-N-BE(2) [17], with Fibroblast [18], with Fibroblast [6], in the data set on Fibroblast [19] and in the data set with Fibroblast [9] was “inactive” throughout. The inhibition result in the data set on Fibroblast [10], in the data set on Fibroblast [20], in the data set with Fibroblast [21], in the data set on Fibroblast [22] and in the data set on SK-N-BE(2) [23] was “inactive” each time. The outcome in the data set with Fibroblast [2], in the data set on HeLa [5] and in the data set on SK-N-BE(2) [16] was inactive.

The values are drawn from ChEMBL document CHEMBL5380783, “N-Substituted l-Iminosugars for the Treatment of Sanfilippo Type B Syndrome” (J Med Chem, 2023).
